Screening data deposited in PubChem by Broad Institute.
S100A4 inh HTS: inhibitors of S100A4-myosin IIA peptide binding, primary screen, biochemical, fluorescence polarization, TAMRA-MyoIIA peptide; Protein S100-A4 (Homo sapiens), P26447; inhibition, % at 10.7 µM; hit rate 0.14% among 360,000;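 active = mean inhibition of at least 70% across replicates, with every replicate also reaching that level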
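Test system: S100A4 monomer protein; Medium: HEPES pH 7.2 with CaCl2, KCl, NaCl, DTT, Triton; Probe or stimulus: TAMRA-labelled myosin IIA heavy-chain peptide probe, 5 nM; Doses: one dose per compound; Times: polarization read 5 min after assay mix addition, stable 5–60 min; Benchmarks: neutral control DMSO, positive control TFP.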
ERAP1 HTS inh: human ERAP1 aminopeptidase inhibitors, primary screen, biochemical, single point, plate reader. Endoplasmic reticulum aminopeptidase 1 (Homo sapiens), Q9NZ08. recombinant ERAP1, Leu-AMC fluorescence, 60 min. inhibition, % at 10.7 µM. hit rate 0.15% among 340,000;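 active = mean replicate inhibition of at least 30%, or all replicates individually reaching that 30% level; inactive = mean below 30% and not every replicate reaching it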;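 also: 0% = neutral control wells and 100% = L-leucinethiol positive control wells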
E-selectin induc: E-selectin induction in HUVECs, primary screen, imaging, HUVEC, immunofluorescence imaging, single point | P16581 | normalized: neutral wells 0, TNF-alpha wells 100 | activation, % at 7.58 µM | hit rate 0.37% among 260,000 | AID 686992, 2013;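 active = mean E-selectin-positive cell signal at least 10% of the positive control, reached in at least 60% of replicates, without over 20% cell loss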
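Read-out: % PE-positive cells | Test system: HUVEC | Doses: One compound dose added by pin transfer | Buffer or medium: EGM-2 over gelatin coat | Signal: Immunofluorescence imaging | Benchmarks: TNF-alpha, DMSO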
rRNA inh HTS: reduced GFP signal of wild-type E. coli, primary screen, bacterial rRNA inhibitor project, GFP/RFP fluorescence, OD600, single point | AID 720706, 2013 | E. coli WT GFP vs humanized-ribosome RFP mutants, 24 h; hits give low values; DMSO median 0, no signal -100 | hit rate 1.6% among 350,000 | GFP signal change (wild-type ribosome), % (test concentration not listed);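 active = significant combined selectivity score with lowered wild-type GFP, culture density cut under 30%, mutant RFP and density less affected; inactive = any of these conditions unmet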
MLL AF4-AF9 inh: inhibitors of AF4 peptide binding to AF9, primary screen, biochemical, AlphaScreen, biotin-AF4 peptide, FLAG-AF9, single point; Protein AF-9 (Homo sapiens), P42568; inhibition, % at 10 µM; hit rate 0.47% among 350,000; AID 651704, 2012;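 active = every replicate reaching a set inhibition limit, whatever the replicate mean, cut at about 25% in these data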;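 also: 0% = plate neutral control median and 100% = total signal loss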
SIRT5 block: SIRT5 desuccinylase inhibitors, primary screen, biochemical, fluorescence imaging, single point, set 5; NAD-dependent protein deacylase sirtuin-5, mitochondrial (Homo sapiens), Q9NXA8; Purified SirT5, succinyl-peptide AMC, trypsin-coupled fluorescence; inhibition, % at 15 µM; hit rate 1.1% among 330,000; AID 652115, 2013; in the data active = inhibition above about 15%
The depositor's hits bear a star; ? = inconclusive; · = no result given. Hits are enriched below; roughly 3.4% of the tested compounds scored in any of these assays.

SMILES | S100A4 inh HTS | ERAP1 HTS inh | E-selectin induc | rRNA inh HTS | MLL AF4-AF9 inh | SIRT5 block
C=CCn1c(-c2cc3cccc(OC)c3o2)n[nH]c1=S | -3 | 3 | 3 | -23* | 0 | -6
C[C@@H]1CN(C)C(=O)Cc2cc([N+](=O)[O-])ccc2O[C@H]1CN(C)C(=O)OC(C)(C)C | · | · | · | 0 | · | ·
COc1ccc(S(=O)(=O)N(C)C[C@H]2Oc3ccc(NC(=O)Nc4cccc5ccccc45)cc3CC(=O)N([C@H](C)CO)C[C@@H]2C)cc1 | -8 | 3 | ? | -3 | 1 | 8
Cc1coc2c(C)c3oc(=O)c(CCC(=O)N[C@@H](C)C(=O)N[C@@H](Cc4ccccc4)C(=O)O)c(C)c3cc12 | -4 | -1 | · | · | -3 | 26*
CO[C@H]1CN(C)C(=O)c2cccc(C#N)c2OC[C@@H]2O[C@@H](CC[C@H]2OC)CCN(C)C(=O)[C@H]1C | 6 | -2 | 0 | 0 | -2 | 0
O=c1[nH]c(/C=C2\C=Nc3ccccc32)c(O)n1Cc1ccccc1F | -1 | -5 | -3 | -9 | 3 | 7
COc1ccccc1NC1=C(NC(C)=O)C(=O)c2ccccc2C1=O | 6 | 8 | 0 | -21 | 9 | -2
C[C@@H]1CCCCO[C@@H](CN(C)S(=O)(=O)c2ccc(Cl)cc2)[C@H](C)CN([C@@H](C)CO)C(=O)c2cc(NC(=O)NC3CCCCC3)ccc2O1 | -33 | 0 | 0 | -2 | 0 | 7
O=S(=O)(c1cnc(Cl)c(Br)c1)N1CCc2ccccc21 | 1 | 0 | 0 | -1 | 1 | -1
O=C(O)C(c1ccccc1)N1C(=O)/C(=C\c2ccc(-c3ccccc3Cl)o2)SC1=S (centres undefined) | -1 | 4 | 0 | -5 | 0 | 33*
O=C(O)COc1ccccc1/C=N/NC(=O)CSc1nnc(SCc2ccc(Cl)cc2)s1 | -3 | · | 0 | 0 | -5 | -3
c1ccc(C(c2ccccc2)c2noc(CN3CCC(c4ccncc4)CC3)n2)cc1 | -10 | -3 | 2 | -43* | 6 | -1
O=C(Cn1nc(-c2ccc(Cl)cc2)ccc1=O)NCC1CCCO1 (centres undefined) | -5 | 5 | 0 | 0 | -6 | 19*
CCNC(=O)C[C@H]1CC[C@H]2[C@@H](COC[C@@H](O)CN2Cc2ccc(Cl)c(Cl)c2)O1 | 3 | 4 | 0 | -3 | 0 | -2
COc1ccc(C(=O)NNC(=O)c2ccc3ccccc3c2O)cc1 | 0 | -1 | · | -24* | 1 | -3
C[n+]1c2n(c3ccccc31)N=C(c1cc(C(C)(C)C)c(O)c(C(C)(C)C)c1)CS2 | -18 | 7 | · | -55 | 27* | 1
C[C@H]1CN([C@@H](C)CO)S(=O)(=O)c2ccc(-c3cccc(F)c3)cc2O[C@@H]1CN(C)S(=O)(=O)c1ccccc1 | 2 | -2 | 0 | -2 | 1 | 16*
O=C(C[C@@H]1CC[C@@H]2[C@H](COC[C@H](O)CN2C(=O)c2ccc3c(c2)OCO3)O1)NC1Cc2ccccc2C1 | -20 | 0 | 0 | 0 | 0 | 1
CCN1CCN(C2=C(NS(=O)(=O)c3ccc(Br)cc3)C(=O)c3ccccc3C2=O)CC1 | -1 | 3 | · | 0 | 14 | 4
C[C@@H]1CN([C@@H](C)CO)C(=O)c2cc(NS(=O)(=O)c3cn(C)cn3)ccc2O[C@H]1CN(C)C(=O)Nc1ccc(F)cc1 | · | · | 87* | 0 | · | ·
CCCNC(=O)Nc1ccc2c(c1)OC[C@@H](C)N(CC1CCCC1)C[C@H](C)[C@@H](OC)CN(C)C2=O | 0 | -3 | 0 | 0 | 7 | 6
CN(C)/N=C/C=C1\CCC/C(=C\c2ccc(F)c(F)c2)C1=O | 4 | -2 | 0 | -27* | 4 | 6
CCCC#Cc1cnc2c(c1)C(=O)N([C@H](C)CO)C[C@@H](C)[C@@H](CN(C)C(=O)NC1CCCC1)O2 | 4 | 0 | 1 | 7 | -3 | -5
C=CCNC(=O)[C@@H]1[C@H]2C(=O)O[C@H](c3ccccc3)[C@H](c3ccccc3)N2[C@H](c2ccccc2OCCO)[C@@]12C(=O)N(C(=O)OCCOC)c1ccc(C#CC3(O)CCCCCC3)cc12 | 2 | -3 | · | · | -1 | -1
COc1ccc2c3c([nH]c2c1)[C@H](CO)N(C(=O)CN(C)C)CC31CN(Cc2ccccc2Cl)C1 | · | · | -1 | -12 | 32* | ·
SMILES | S100A4 inh HTS | ERAP1 HTS inh | E-selectin induc | rRNA inh HTS | MLL AF4-AF9 inh | SIRT5 block
CN(C)C(=O)c1ccc(-c2ccc([C@@H]3[C@@H](C#N)N(C(=O)C4CCOCC4)[C@H]3CO)cc2)cc1 | 4 | 0 | 0 | 7 | -1 | -1
O=C(C[C@@H]1CC[C@@H]2[C@H](COC[C@@H](O)CN2C(=O)Cc2ccccc2)O1)NC1CCCC1 | 8 | 2 | 0 | 6 | 1 | -3
COc1ccc(CN2C[C@H](O)COC[C@@H]3O[C@H](CC(=O)N4CCc5ccccc5C4)CC[C@H]32)cc1 | 10 | 4 | 0 | -7 | 1 | 15*
O=C(COC(=O)c1cc(=O)[nH]c2ccccc12)Nc1cccc(S(=O)(=O)N2CCOCC2)c1 | 8 | · | 0 | -17* | -4 | 3
C[C@H](CO)N1C[C@H](C)[C@H](CN(C)C(=O)Nc2ccc(C(F)(F)F)cc2)OCCCC[C@H](C)Oc2ccc(NC(=O)Nc3ccc(F)cc3)cc2C1=O | 2 | 3 | 1 | 3 | -4 | 17*
C[C@@H]1CN([C@@H](C)CO)C(=O)CCCn2nncc2CO[C@H]1CN(C)Cc1ccc(C(=O)O)cc1 | -4 | 7 | 0 | -1 | 0 | -10
CN(C)C(=O)[C@H]1[C@H](CO)[C@H]2Cn3c(cccc3=O)[C@@H]1N2C(=O)c1ccccc1 | 126* | 2 | 1 | 1 | -1 | 1
